Assay type in all cases: functional
One experiment concerns Proteus vulgaris. In words: Antibacterial activity against Proteus vulgaris. Put shortly: (§1)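 Twofold serial broth dilution in tubes, triplicate. Ten tubes of seeded broth (2 mL each); compound added as a 1 mg/mL DMF solution to the first tube, then serially transferred. Bacteria inoculated at 2×10^5 cfu/mL and incubated at 37 °C for 18–24 h. MIC (µg/mL) read visually. DMF solvent, positive growth and standard drug controls run alongside.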

For the next experiment, the system named is Staphylococcus aureus. In words: Antibacterial activity against Staphylococcus aureus. In outline:
as §1

The subject of a further experiment is Candida albicans. Put plainly: Antifungal activity against Candida albicans. In outline: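 For Candida albicans: broth double-dilution in tubes, run in triplicate. Compound added as a 1 mg/mL DMF solution to the first of ten seeded-broth tubes (2 mL), then serially diluted by transfer. Fungal inoculum 5×10^5 cfu/mL; incubation at 30 °C for 48 h. MIC (µg/mL) by visual reading. Controls were DMF solvent, positive growth and standard drug.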

The test system of another experiment is Escherichia coli. In words: Antibacterial activity against Escherichia coli. Put shortly:
as §1

The next experiment has as its system Pseudomonas aeruginosa. In words: Antibacterial activity against Pseudomonas aeruginosa. Put shortly: as §1

Structures are written as SMILES. Values after ≈ are worked out from the molar mass of the structure shown.

Data on 18 compounds can be found in ChEMBL document CHEMBL1141859, “Synthesis and antimicrobial activity of 5-hydroxymethyl- 8-methyl-2-(N-arylimino)-pyrano[2,3-c]pyridine-3-(N-aryl)-carboxamides” (2005).

The MIC is the lowest concentration that inhibits growth of the organism. A high value points to weaker potency. In the case of `COc1ccc(NC(=O)c2cc3c(CO)cnc(C)c3o/c2=N\c2ccc(Cl)c(Cl)c2)c(OC)c1`, the MIC against Proteus vulgaris, with Staphylococcus aureus, against Candida albicans, against Escherichia coli and in the experiment on Pseudomonas aeruginosa was 50 µg/mL (≈ 97.2 µM) each time.
In the case of `CCOc1ccc(/N=c2\oc3c(C)ncc(CO)c3cc2C(=O)Nc2cccc(C)c2)cc1`, the MIC against Proteus vulgaris worked out at 50 µg/mL (≈ 113 µM); in the experiment on Staphylococcus aureus it was 50 µg/mL (≈ 113 µM); against Candida albicans, 50 µg/mL (≈ 113 µM); against Escherichia coli it was 50 µg/mL (≈ 113 µM); in the experiment with Pseudomonas aeruginosa it was 25 µg/mL (≈ 56.4 µM).
`COc1ccc(NC(=O)c2cc3c(CO)cnc(C)c3o/c2=N\c2ccc(OC)c(OC)c2)c(OC)c1`: the MIC turned out to be 50 µg/mL (≈ 98.9 µM) with Proteus vulgaris; 25 µg/mL (≈ 49.5 µM) in the experiment with Staphylococcus aureus; 50 µg/mL (≈ 98.9 µM) with Candida albicans; 50 µg/mL (≈ 98.9 µM) in the experiment with Escherichia coli; 50 µg/mL (≈ 98.9 µM) in the experiment on Pseudomonas aeruginosa.
Take `Cc1ccc(NC(=O)c2cc3c(CO)cnc(C)c3o/c2=N\c2ccc(Br)cc2)cc1`: the MIC against Proteus vulgaris was found to be 50 µg/mL (≈ 105 µM); in the experiment on Staphylococcus aureus, 25 µg/mL (≈ 52.3 µM); with Candida albicans, 25 µg/mL (≈ 52.3 µM); against Escherichia coli it was 50 µg/mL (≈ 105 µM); in the experiment with Pseudomonas aeruginosa, 50 µg/mL (≈ 105 µM).
`Cc1ccc(NC(=O)c2cc3c(CO)cnc(C)c3o/c2=N\c2cccc(Cl)c2)cc1`: the MIC in the experiment on Proteus vulgaris is 50 µg/mL (≈ 115 µM); in the experiment with Staphylococcus aureus, 50 µg/mL (≈ 115 µM); in the experiment on Candida albicans it was 25 µg/mL (≈ 57.6 µM); against Escherichia coli it was 50 µg/mL (≈ 115 µM); in the experiment on Pseudomonas aeruginosa, 50 µg/mL (≈ 115 µM).
In the case of `COc1ccc(/N=c2\oc3c(C)ncc(CO)c3cc2C(=O)Nc2cccc(C)c2)cc1OC`, the MIC was determined as 100 µg/mL (≈ 218 µM) in the experiment with Proteus vulgaris; 50 µg/mL (≈ 109 µM) against Staphylococcus aureus; 50 µg/mL (≈ 109 µM) against Candida albicans; 50 µg/mL (≈ 109 µM) against Escherichia coli; 100 µg/mL (≈ 218 µM) with Pseudomonas aeruginosa.
Turning to `Cc1ccc(/N=c2\oc3c(C)ncc(CO)c3cc2C(=O)Nc2cccc(C)c2)cc1`, the MIC against Proteus vulgaris, in the experiment on Staphylococcus aureus, in the experiment with Candida albicans, in the experiment on Escherichia coli and against Pseudomonas aeruginosa was 50 µg/mL (≈ 121 µM) each time.
`COc1cccc(/N=c2\oc3c(C)ncc(CO)c3cc2C(=O)Nc2ccc(C)cc2)c1`: the MIC with Proteus vulgaris came to 100 µg/mL (≈ 233 µM); with Staphylococcus aureus, 50 µg/mL (≈ 116 µM); against Candida albicans, 50 µg/mL (≈ 116 µM); with Escherichia coli it was 25 µg/mL (≈ 58.2 µM); against Pseudomonas aeruginosa it was 50 µg/mL (≈ 116 µM).
In the case of `Cc1ccc(NC(=O)c2cc3c(CO)cnc(C)c3o/c2=N\c2ccccc2I)cc1`, the MIC stood at 100 µg/mL (≈ 190 µM) in the experiment on Proteus vulgaris; 25 µg/mL (≈ 47.6 µM) against Staphylococcus aureus; 50 µg/mL (≈ 95.2 µM) in the experiment with Candida albicans; 50 µg/mL (≈ 95.2 µM) in the experiment on Escherichia coli; 50 µg/mL (≈ 95.2 µM) against Pseudomonas aeruginosa.
Take `Cc1cccc(NC(=O)c2cc3c(CO)cnc(C)c3o/c2=N\c2ccc(C)c(C)c2)c1`: the MIC against Proteus vulgaris worked out at 50 µg/mL (≈ 117 µM); in the experiment with Staphylococcus aureus, 50 µg/mL (≈ 117 µM); in the experiment on Candida albicans, 12.5 µg/mL (≈ 29.2 µM); against Escherichia coli, 25 µg/mL (≈ 58.5 µM); with Pseudomonas aeruginosa it was 12.5 µg/mL (≈ 29.2 µM).
Turning to `CCOC(=O)c1ccc(/N=c2\oc3c(C)ncc(CO)c3cc2C(=O)Nc2ccccc2)cc1`, the MIC in the experiment with Proteus vulgaris, against Staphylococcus aureus, in the experiment on Candida albicans, with Escherichia coli and in the experiment with Pseudomonas aeruginosa was 50 µg/mL (≈ 109 µM) each time.
As to `Cc1cccc(NC(=O)c2cc3c(CO)cnc(C)c3o/c2=N\c2cccc(Cl)c2)c1`, the MIC against Proteus vulgaris worked out at 100 µg/mL (≈ 230 µM); against Staphylococcus aureus it was 100 µg/mL (≈ 230 µM); in the experiment with Candida albicans it was 50 µg/mL (≈ 115 µM); in the experiment with Escherichia coli, 50 µg/mL (≈ 115 µM); against Pseudomonas aeruginosa, 50 µg/mL (≈ 115 µM).
For the compound `CCc1ccccc1/N=c1\oc2c(C)ncc(CO)c2cc1C(=O)Nc1ccc(C)cc1`, the MIC against Proteus vulgaris, against Staphylococcus aureus, in the experiment on Candida albicans, with Escherichia coli and with Pseudomonas aeruginosa was 50 µg/mL (≈ 117 µM) throughout.
Regarding `Cc1cccc(NC(=O)c2cc3c(CO)cnc(C)c3o/c2=N\c2ccccc2)c1`, the MIC in the experiment with Proteus vulgaris turned out to be 50 µg/mL (≈ 125 µM); in the experiment with Staphylococcus aureus it was 100 µg/mL (≈ 250 µM); in the experiment on Candida albicans it was 12.5 µg/mL (≈ 31.3 µM); with Escherichia coli, 50 µg/mL (≈ 125 µM); in the experiment on Pseudomonas aeruginosa it was 25 µg/mL (≈ 62.6 µM).
For the compound `Cc1ccc2nc(-c3ccc(/N=c4\oc5c(C)ncc(CO)c5cc4C(=O)Nc4ccccc4)cc3)sc2c1`, the MIC in the experiment with Proteus vulgaris was 50 µg/mL (≈ 93.9 µM); against Staphylococcus aureus it was 100 µg/mL (≈ 188 µM); against Candida albicans it was 50 µg/mL (≈ 93.9 µM); in the experiment on Escherichia coli, 25 µg/mL (≈ 46.9 µM); in the experiment on Pseudomonas aeruginosa, 100 µg/mL (≈ 188 µM).
For `COc1ccccc1/N=c1\oc2c(C)ncc(CO)c2cc1C(=O)Nc1ccc(C)cc1`, the MIC against Proteus vulgaris came out at 100 µg/mL (≈ 233 µM); in the experiment on Staphylococcus aureus, 100 µg/mL (≈ 233 µM); against Candida albicans it was 25 µg/mL (≈ 58.2 µM); in the experiment on Escherichia coli, 50 µg/mL (≈ 116 µM); in the experiment on Pseudomonas aeruginosa, 50 µg/mL (≈ 116 µM).
Consider `Cc1ccc(/N=c2\oc3c(C)ncc(CO)c3cc2C(=O)Nc2ccccc2C)cc1C`, for which the MIC against Proteus vulgaris was determined as 50 µg/mL (≈ 117 µM); against Staphylococcus aureus it was 100 µg/mL (≈ 234 µM); against Candida albicans, 100 µg/mL (≈ 234 µM); in the experiment on Escherichia coli it was 50 µg/mL (≈ 117 µM); in the experiment with Pseudomonas aeruginosa it was 25 µg/mL (≈ 58.5 µM).
Turning to `Cc1ccc(NC(=O)c2cc3c(CO)cnc(C)c3o/c2=N\c2ccc(Oc3ccccc3)cc2)cc1`, the MIC with Proteus vulgaris came out at 50 µg/mL (≈ 102 µM); against Staphylococcus aureus it was 50 µg/mL (≈ 102 µM); with Candida albicans it was 12.5 µg/mL (≈ 25.4 µM); against Escherichia coli, 50 µg/mL (≈ 102 µM); with Pseudomonas aeruginosa, 50 µg/mL (≈ 102 µM).
